# Bioassay records as filed in PubChem BioAssay.
# The sample as a whole holds a higher share of hits than the screen did.
# ERAP1 HTS inh: human ERAP1 aminopeptidase inhibitors, primary screen, biochemical, single point, plate reader. Endoplasmic reticulum aminopeptidase 1 (Homo sapiens), Q9NZ08. recombinant ERAP1, Leu-AMC fluorescence, 60 min. inhibition, % at 10.7 µM. hit rate 0.15% among 340,000. AID 652197, 2013;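 active = mean replicate inhibition of at least 30%, or all replicates individually reaching that 30% level; inactive = mean below 30% and not every replicate reaching it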;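 also: 0% = neutral control wells and 100% = L-leucinethiol positive control wells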
# FGF22 binding: binders of human FGF22 protein, primary screen, FGF22 synaptogenesis inhibitor project, biophysical, thermal shift, single point | hit rate 1.5% among 340,000 | recombinant FGF22 thermal shift, SYPRO orange fluorescence; percent of sucrose octasulfate shift, DMSO zero | Fibroblast growth factor 22 (Homo sapiens), Q9HCT0 | activity (Tm shift, normalised), % at 9.99 µM | AID 651658, 2012;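 active = mean Tm shift, scaled 0 neutral to 100 positive control, at about 1.3% or above, every replicate too, limit read from the data; inconclusive = no clear call, values can overlap the other calls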
# ERp5 block: inhibitors of ERp5-driven insulin aggregation, primary screen, biochemical, turbidity, absorbance 650 nm, single point; Protein disulfide-isomerase A6 (Homo sapiens), Q15084; 90 min; inhibition, % at 9.99 µM; hit rate 0.05% among 350,000; AID 651711, 2012;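 active = mean replicate inhibition above about 25%, with every replicate also reaching it, limit read from the data, passing the limit was not always enough; inconclusive = only one of those two criteria met; inactive = neither criterion met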
# S100A4 inh HTS: inhibitors of S100A4-myosin IIA peptide binding, primary screen, biochemical, fluorescence polarization, TAMRA-MyoIIA peptide | Protein S100-A4 (Homo sapiens), P26447 | inhibition, % at 10.7 µM | hit rate 0.14% among 360,000;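 active = mean inhibition of at least 70% across replicates, with every replicate also reaching that level; inconclusive = mean inhibition reaches 70% but some replicates fall short; inactive = mean inhibition below 70%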
# Target sequence (P26447 whole entry, looked up): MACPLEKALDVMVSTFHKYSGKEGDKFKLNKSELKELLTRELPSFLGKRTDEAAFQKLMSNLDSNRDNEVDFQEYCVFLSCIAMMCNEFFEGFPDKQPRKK
#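 Material: human S100A4 monomer with TAMRA-labelled myosin IIA peptide; buffer or medium: HEPES pH 7.2 with CaCl2, KCl, NaCl, DTT, Triton; compound dosing: one concentration per compound; schedule: 5 min incubation before reading; benchmarks: neutral control DMSO, positive control TFP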
# PDI turbidity: inhibitors of human PDI, primary screen, biochemical, turbidity, single point, plate reader. inhibition, % at 10 µM. AID 588391, 2011. Protein disulfide-isomerase (Homo sapiens), P07237. hit rate 0.052% among 350,000. PDI insulin aggregation turbidity, A650, 90 min;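 active = mean inhibition across replicates of 30% or more, whatever share of single replicates reach that level; inconclusive = mean inhibition below 30% while every single replicate reaches 30%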
# Target sequence (P07237 whole entry, looked up): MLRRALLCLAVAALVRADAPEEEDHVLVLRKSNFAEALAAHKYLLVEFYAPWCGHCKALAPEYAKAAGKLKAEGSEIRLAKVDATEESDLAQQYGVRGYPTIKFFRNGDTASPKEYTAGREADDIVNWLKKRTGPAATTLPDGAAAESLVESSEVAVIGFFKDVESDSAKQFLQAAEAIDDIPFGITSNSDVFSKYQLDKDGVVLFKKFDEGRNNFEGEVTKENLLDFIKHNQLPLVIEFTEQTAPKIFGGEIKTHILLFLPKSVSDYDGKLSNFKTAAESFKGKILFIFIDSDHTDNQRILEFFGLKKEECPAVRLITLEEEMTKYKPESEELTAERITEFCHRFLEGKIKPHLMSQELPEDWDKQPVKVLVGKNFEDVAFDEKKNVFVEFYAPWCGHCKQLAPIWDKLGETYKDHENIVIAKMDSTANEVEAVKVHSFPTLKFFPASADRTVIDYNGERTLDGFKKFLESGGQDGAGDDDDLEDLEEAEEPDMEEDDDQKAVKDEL
# * marks the source's active call; other numbers are inactive results; ? = inconclusive; · = no result shown; ! = a repeat was not active.
SMILES,ERAP1 HTS inh,FGF22 binding,ERp5 block,S100A4 inh HTS,PDI turbidity
Cc1cc(OCC(=O)NCc2ccncc2)c2c3c(c(=O)oc2c1)CCC3,0.2,-0.1,3.7,-1.0,4.4
O=C(O)Cn1cc(/C=C2\C(=O)NC(=O)N(c3ccc(Br)cc3)C2=O)c2ccccc21,5.4,-0.1,2.7,101.4*,-1.9
COC1=CC(=O)[C@]2(C=C1OC)OC[C@@H]1Oc3c(ccc4c3C=CC(C)(C)O4)C(=O)[C@@H]12,-2.2,0.1,-5.0,-2.6,·
Cc1ccc(NC(=O)CCNC(=O)N2C[C@H]3C[C@@H](C2)c2cccc(=O)n2C3)c(C)c1,·,-0.2,-5.5,-2.3,·
CC1(C)CC(=O)CC(C)(C)N1O,0.6,44.9*,-9.3,0.3,-5.5
COc1ccc(C2C3C=CC(C3)C2C(=O)O)cc1 (stereo unspecified),-11.4,43.5*,-0.5,4.2,8.3
CC(CN1CCOCC1)C(C#N)(c1ccccc1)c1ccccc1 (stereo unspecified),1.4,43.0*,-4.1,-4.0,0.8
C=C1[C@@H](OC(C)=O)[C@]23C[C@@H]1[C@@H](OC(C)=O)CC2[C@]12C4C[C@H]3[C@H]1N(CC)C[C@]4(C)CC[C@@H]2O (stereo partly specified),·,-0.3,-0.4,-15.9,·
Cc1ccc2c(c1)CC1(CN2C)C(=O)NC(=O)N(CCc2ccccc2)C1=O (stereo unspecified),·,·,·,·,1.8
CN=C(SCc1cc2c(cc1Cl)OCO2)c1c(O)n(C)c(=O)n(C)c1=O,·,·,·,·,0.9
Cc1ccc(NP(=O)(Oc2ccccc2)Oc2ccccc2)cc1,-2.4,-0.1,2.3,-1.4,0.9
CCC(CO)(C(=O)OC1C[N+]2(C)CCC1CC2)c1ccccc1 (stereo unspecified),72.2*,0.0,3.0,-5.9,-2.4
COC(=O)[C@@H]1C[C@H]1[C@@H](NP(=O)(c1ccccc1)c1ccccc1)c1ccccc1,0.6,-0.2,1.1,6.0,9.6
O=P(CN1CCN(c2ccccc2)CC1)(N1CCCCC1)N1CCCCC1,·,·,·,·,-3.3
O=C1NC(=O)C(CCc2ccncc2)(CCc2ccccn2)C(=O)N1c1ccc(Br)cc1 (stereo unspecified),7.8,43.1*,5.3,-1.2,-4.3
CC[N+]12CCC(CC1)C(C(O)(c1ccccc1)c1ccccc1)C2 (stereo unspecified),-1.1,0.0,-1.3,-1.9,-5.0
OC(CNCCc1c[nH]c2ccccc12)C(F)(F)F (stereo unspecified),1.6,·,-1.7,-0.9,13.5
C/C=C/c1ccc([C@@H]2[C@@H](CO)N3CCCCN(C(=O)Cc4ccncc4)C[C@@H]23)cc1,4.7,0.2,3.4,-2.8,·
CCCCCCn1c(=O)c(C(=O)Nc2cnccn2)c(O)c2ccccc21,-1.3,43.1*,-1.7,0.0,2.1
Cc1ccc(OP(=O)(NC(C)c2ccccc2)Oc2ccc(C)cc2)cc1 (stereo unspecified),-0.2,43.0*,-3.8,0.1,3.8
CCCNC(=O)[C@@H]1[C@@H](CO)[C@@H]2Cn3c(cccc3=O)[C@H]1N2CCC,0.3,0.0,-1.2,0.5,·
Cn1cnc([N+](=O)[O-])c1Sc1ccc([N+](=O)[O-])cc1,3.1,43.4*,-1.0,2.5,2.3
Cc1cc(OCC(=O)NC(Cc2ccc(Cl)cc2)C(=O)O)c2c3c(c(=O)oc2c1)CCCC3 (stereo unspecified),31.4*,1.2,1.8,-4.8,·
Cc1ccc(N2C(=O)NC(=O)/C(=C\c3cn(CC(=O)O)c4ccccc34)C2=O)cc1,3.4,0.0,-0.2,?,18.4
OC(CCNCCc1c[nH]c2ccccc12)C(F)(F)Cl (stereo unspecified),1.0,43.6*,5.5,-1.1,-3.1
SMILES,ERAP1 HTS inh,FGF22 binding,ERp5 block,S100A4 inh HTS,PDI turbidity
C[C@H](CO)N1C[C@H](C)[C@@H](CN(C)C(=O)Oc2ccc3ccccc3c2)OCc2cn(nn2)CCCC1=O,-2.2,-0.1,54.5*!,-2.4,-1.6
O=C(O)[C@@H]1C[C@H]1[C@@H](NP(=O)(c1ccccc1)c1ccccc1)c1ccccc1,0.2,-0.4,0.6,-4.8,1.8
CC(Cc1ccccc1Sc1ccccc1O)N(C)C (stereo unspecified),·,·,·,·,37.7*
CCCCC(=O)N/N=C/c1c(O)n(-c2cccc3ccccc23)c(=O)[nH]c1=O,3.6,0.0,3.0,10.2,1.7
N#CC1=C(N)Oc2c(c(=O)oc3ccccc23)C1c1ccc([N+](=O)[O-])o1 (stereo unspecified),10.9,43.3*,2.7,-3.6,-1.2
COc1cc(C2(C#N)CCN(C)CC2)cc(OC)c1OC,-1.1,43.0*,-1.1,-0.3,-1.8
COC(=O)[C@H]1C[C@@H]1[C@H](NP(=O)(c1ccccc1)c1ccccc1)c1ccccc1,-1.6,1.8*,1.0,-3.6,-1.0
CNC(=O)Oc1cc2c(cc1C(C)(C)C)CCC2,-2.5,43.6*,4.5,-3.2,5.4
Oc1ccccc1CN(CCc1ccccc1)Cc1ccccc1,12.5,0.0,1.9,-1.9,-2.1
CCCCc1ccc(NC2=NCCCS2)cc1,0.1,-0.1,3.0,-3.7,-5.5
COC(=O)[C@H]1[C@H](CO)[C@H]2Cn3c(ccc(-c4ccccc4)c3=O)[C@@H]1N2CC1CCCC1,5.1,·,1.5,4.6,·
COc1ccc2c(c1)C13CCN(C)C(C2)C1CCC1(C3)OCCO1 (stereo unspecified),-1.3,0.3,1.6,20.6,2.5
c1ccc(C2(NC3=NCCO3)CCCCC2)cc1,-2.3,43.1*,8.5,-1.4,4.5
Cc1cc(OCC(=O)NCc2ccc(S(N)(=O)=O)cc2)c2c3c(c(=O)oc2c1)CCC3,-2.2,0.1,28.0*,15.1,0.7
COc1ccc(C[C@H]2NC[C@H](O)[C@H]2OC(C)=O)cc1,1.4,0.0,-3.0,-3.4,14.8
CN1C(=O)C(=CN2CCN(C(=O)c3ccco3)CC2)C(=O)N(C)C1=S,·,·,·,·,-6.5
CP(=O)(O)CN1CCCCC1,-1.7,43.9*,5.2,1.1,-3.5
CCCCC1(CCC)C(=O)NC(=S)NC1=O,-0.7,42.9*,1.7,-0.1,-1.6
COC(=O)[C@]1(C)C[C@H]1[C@H](NP(=O)(c1ccccc1)c1ccccc1)c1ccccc1,3.1,-0.2,4.6,83.5*,1.9
CN(C)CC#Cc1ccc([C@@H]2[C@@H](CO)N3CCCCN(C(=O)Cc4ccccn4)C[C@@H]23)cc1,-0.3,0.1,3.3,6.1,·
CCOC(=O)CNC(=O)CSP(=S)(OCC)OCC,·,·,·,·,-1.8
CC(C)Oc1ccc(C2C(C#N)=C(N)Oc3c2c(=O)oc2ccccc32)cc1 (stereo unspecified),·,·,·,·,4.4
